From ChEMBL document CHEMBL4371095, “Triazole-Based Inhibitors of the Wnt/β-Catenin Signaling Pathway Improve Glucose and Lipid Metabolisms in Diet-Induced Obese Mice” (J Med Chem, 2019) come the findings set out here.

Data set [1] concerns HEK293. The experiment in a line: Inhibition of Wnt/beta-catenin signaling (unknown origin) expressed in HEK293 cells harboring TCF/LEF-responsive luciferase assessed as luminescence at 20 nM measured after 24 hrs by luciferase reporter gene assay relative to control. To be noted: Homo sapiens. The arrangement: scale not given: the % may be the effect or the level left. It is filed as cell-based. An outline of the steps: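 HEK293 cells carrying siRNA knockdown of GSK3β, Axin or CK1α (36 h transfection) were treated with or without 20 nM compound for 24 h. TCF/LEF reporter luminescence was read relative to control, mean ± S.D., n = 3.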

For data set [2], the system named is HEK293. The experiment in a line: Inhibition of 25 to 50 mM LiCl activated Wnt/beta-catenin signaling (unknown origin) expressed in HEK293 cells harboring TCF/LEF-responsive luciferase at 0.1 uM preincubated with cells followed by LiCl addition and measured after 24 hrs by luciferase reporter gene assay. Format: cell-based. The settings on record: Homo sapiens. (A reporter such as luciferase makes a cellular process visible.)

For data set [3], the target named is Axin-1 (Homo sapiens) (UniProt O15169). The experiment in a line: Stabilization of Axin1 protein in HEK293 cells assessed as increase in cytoplasmic punctas at 1 uM after 14 hrs by DAPI staining based confocal microscopic method. Format: cell-based. The gist of the method:
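HEK293 cells on poly-D-lysine slides were treated with 1 μM compound for 14 h. Cells were fixed in 10% formalin for 20 min, permeabilized with methanol, blocked with 5% BSA, stained overnight for Axin1 with secondary antibody for 2 h, counterstained with DAPI, and imaged by confocal microscopy.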

The nature of data set [4]: Inhibition of LiCl activated Wnt/beta-catenin signaling (unknown origin) expressed in HEK293 cells harboring TCF/LEF-responsive luciferase preincubated with cells followed by LiCl addition and measured after 24 hrs by luciferase reporter gene assay. Format: cell-based. To be noted: Homo sapiens. The gist of the method: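 HEK293 cells carrying the TCF/LEF TOPFlash firefly luciferase reporter were stimulated with LiCl and treated with compound for 24 h. Luminescence was read, and IC50 was fitted from concentration–response data; mean ± S.D., n = 4.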

Data set [5] can be described thus: Toxicity in normal chow diet fed C57BL/6J mouse assessed as serum BUN level at 40 mg/kg, ip administered every 2 days for 11 weeks (reference value: 19 +/- 1.8 mg/dl). Format: organism-based. To be noted: in vivo.
The species named for data set [6] is Mus musculus. The experiment in a line: Inhibition of Wnt/beta-catenin/Axin signaling in mouse hepatocytes assessed as decrease in ACAA1A mRNA level at 5 uM by qPCR analysis. Format: cell-based. The gist of the method:
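Normal mouse hepatocytes were treated with 5 μM compound, and lipogenic and gluconeogenic gene mRNA was measured by qPCR; mean ± S.D. of triplicates.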
On the technique in general: Quantitative PCR measures a nucleic acid by following its amplification.

The subject of data set [7] is Mus musculus. The experiment in a line: Decrease in hepatic PEPCK mRNA level in high fat diet fed C57BL/6J mouse at 40 mg/kg, ip administered every 2 days for 11 weeks by qPCR analysis. Format: functional, organism-based. An outline of the steps:
(§1)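 Male mice, 8 weeks old, fed a 45% kcal fat diet for 6 weeks, then dosed i.p. every 2 days in corn oil vehicle for 11 weeks. Liver mRNA of the indicated genes was quantified at sacrifice; mean ± SEM, n = 5 per group.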

The subject of data set [8] is Mus musculus. The experiment in a line: Effect on hepatic FASN mRNA level in normal chow diet fed C57BL/6J mouse at 40 mg/kg, ip administered every 2 days for 11 weeks by qPCR analysis. To be noted: in vivo. It is filed as ADME, organism-based. An outline of the steps: (§2)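 Male mice, 8 weeks old, kept on normal chow throughout and dosed i.p. every 2 days in corn oil vehicle for 11 weeks. Body weight gain, liver/body weight ratio, and liver mRNA of the indicated genes were measured at sacrifice; mean ± SEM, n = 5 per group where stated.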

For data set [9], the species on record is Homo sapiens. The experiment in a line: Ratio of IC50 for Wnt/beta-catenin signaling (unknown origin) expressed in HEK293 cells harboring GSK3B siRNA to IC50 for Wnt/beta-catenin signaling (unknown origin) expressed in HEK293 cells harboring siRNA. It is filed as cell-based.
Data set [10] in a line: Toxicity in high fat diet fed C57BL/6J mouse assessed as serum AST level at 40 mg/kg, ip administered every 2 days for 11 weeks (reference value: 131 +/- 15.6 U/L). The settings on record: in vivo. Format: organism-based.
In data set [11] the test system is Mus musculus. The experiment in a line: Effect on hepatic ACC1 mRNA level in normal chow diet fed C57BL/6J mouse at 40 mg/kg, ip administered every 2 days for 11 weeks by qPCR analysis. To be noted: in vivo. It is filed as ADME, organism-based. An outline of the steps: as §2
Data set [12] concerns HEK293. The experiment in a line: Inhibition of Wnt (unknown origin)/FLAG-tagged human beta-catenin signaling expressed in HEK293 cells harboring TCF/LEF-responsive luciferase at 100 nM measured after 24 hrs by luciferase reporter gene assay. It is filed as cell-based. The gist of the method:
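HEK293 cells were transfected for 16 h with TOPFlash or FOPFlash, Renilla, and pcDNA3 wild-type or S33Y β-catenin. Compound was then added for a further 24 h. Firefly/Renilla dual-luciferase ratio was the read-out.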

The test system of data set [13] is SW480. The experiment in a line: Inhibition of Wnt/beta-catenin signaling in human SW480 cells harboring APC mutant at 50 nM after 24 hrs by luciferase reporter gene assay. Format: cell-based.
Data set [14] deals with Mus musculus. The experiment in a line: Effect on hepatic GCK mRNA level in normal chow diet fed C57BL/6J mouse at 40 mg/kg, ip administered every 2 days for 11 weeks by qPCR analysis. Format: ADME, organism-based. The settings on record: in vivo. The gist of the method:
as §2

Data set [15] has as its system Mus musculus. The experiment in a line: Decrease in hepatic lipid accumulation in high fat diet fed C57BL/6J mouse at 40 mg/kg, ip administered every 2 days for 11 weeks. It is filed as functional, organism-based. An outline of the steps: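 Male mice, 8 weeks old, 24–27 g, given a 45% kcal fat diet for 6 weeks, then dosed i.p. every 2 days in corn oil vehicle with the diet continued. Sacrifice was about 24 h after the last dose. Liver was examined by H&E. Liver and serum triglyceride were measured by kit. Serum chemistry was included, and liver/body weight ratio was calculated.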

Data set [16] concerns HEK293. The experiment in a line: Inhibition of LiCl-activated Wnt/beta-catenin/Axin signaling (unknown origin) expressed in HEK293 cells assessed as degradation of beta-catenin by measuring decrease in beta-catenin protein expression after 24 hrs by Western blot method. Format: cell-based. The settings on record: Homo sapiens. The gist of the method: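 HEK293 cells were treated with compound in the presence of lithium chloride for 24 h. Lysis buffer contained 10 mM HEPES, 100 μM EDTA, 10 mM KCl, 0.5% NP40 and inhibitors. Protein was quantified by BCA, resolved on 10% SDS-PAGE, and immunoblotted for β-catenin.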

A short description of data set [17]: Toxicity in normal chow diet fed C57BL/6J mouse assessed as serum ALT level at 40 mg/kg, ip administered every 2 days for 11 weeks (reference value: 20 +/- 5.1 U/L). Format: organism-based. The settings on record: in vivo.
Data set [18] deals with Mus musculus. The experiment in a line: Effect on hepatic CycD1 mRNA level in normal chow diet fed C57BL/6J mouse at 40 mg/kg, ip administered every 2 days for 11 weeks by qPCR analysis. Format: ADME, organism-based. The settings on record: in vivo. The gist of the method:
as §2

A short description of data set [19]: Toxicity in normal chow diet fed C57BL/6J mouse assessed as serum creatinine level at 40 mg/kg, ip administered every 2 days for 11 weeks by Jaffe's reaction analysis (reference value: 0.2 +/- 0.01 mg/dl). Format: organism-based. To be noted: in vivo.
Data set [20] deals with Mus musculus. The experiment in a line: Decrease in hepatic ACC1 mRNA level in high fat diet fed C57BL/6J mouse at 40 mg/kg, ip administered every 2 days for 11 weeks by qPCR analysis. Format: functional, organism-based. An outline of the steps:
as §1

Data set [21] deals with Mus musculus. The experiment in a line: Decrease in hepatic SCD1 mRNA level in high fat diet fed C57BL/6J mouse at 40 mg/kg, ip administered every 2 days for 11 weeks by qPCR analysis. It is filed as functional, organism-based. An outline of the steps: as §1
The subject of data set [22] is Mus musculus. The experiment in a line: Effect on body weight gain in normal chow diet fed C57BL/6J mouse at 40 mg/kg, ip administered every 2 days for 11 weeks. It is filed as ADME, organism-based. To be noted: in vivo. The gist of the method:
as §2

For data set [23], the system named is Mus musculus. The experiment in a line: Effect on hepatic ACOT4 mRNA level in normal chow diet fed C57BL/6J mouse at 40 mg/kg, ip administered every 2 days for 11 weeks by qPCR analysis. Format: ADME, organism-based. The settings on record: in vivo. The gist of the method: as §2

Calls of active or inactive are those of the source. The calls are words filed in the database; no cut-off is given here.

Sequence of Axin-1 (Homo sapiens) (O15169 whole entry): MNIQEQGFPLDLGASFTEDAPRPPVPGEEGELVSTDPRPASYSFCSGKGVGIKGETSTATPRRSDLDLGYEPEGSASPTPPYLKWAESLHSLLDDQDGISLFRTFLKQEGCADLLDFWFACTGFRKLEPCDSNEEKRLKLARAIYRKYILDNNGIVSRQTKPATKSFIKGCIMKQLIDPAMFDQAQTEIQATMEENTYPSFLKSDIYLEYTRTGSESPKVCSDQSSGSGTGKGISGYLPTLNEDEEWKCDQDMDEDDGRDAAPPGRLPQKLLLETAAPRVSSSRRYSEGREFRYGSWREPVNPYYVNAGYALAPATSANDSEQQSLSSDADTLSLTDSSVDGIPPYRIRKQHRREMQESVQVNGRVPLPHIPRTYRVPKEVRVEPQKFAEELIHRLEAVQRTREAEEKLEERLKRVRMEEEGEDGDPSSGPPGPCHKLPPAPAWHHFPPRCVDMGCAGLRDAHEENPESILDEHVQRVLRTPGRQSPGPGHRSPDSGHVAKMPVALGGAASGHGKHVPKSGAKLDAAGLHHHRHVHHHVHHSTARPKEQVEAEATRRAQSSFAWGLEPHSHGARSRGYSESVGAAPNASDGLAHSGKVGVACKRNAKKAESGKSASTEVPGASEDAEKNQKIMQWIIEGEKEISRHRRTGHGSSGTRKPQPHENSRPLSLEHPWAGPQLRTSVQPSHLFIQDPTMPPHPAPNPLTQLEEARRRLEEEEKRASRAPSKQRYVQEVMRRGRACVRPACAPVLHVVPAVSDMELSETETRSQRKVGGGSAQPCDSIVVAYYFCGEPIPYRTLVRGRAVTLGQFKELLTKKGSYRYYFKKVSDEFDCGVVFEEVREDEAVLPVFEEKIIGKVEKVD

As a reminder, the IC50 is the concentration needed to halve the response being measured. As to `Cc1ccccc1-n1nnc(C(=O)Nc2ccc3ccccc3n2)c1C`, the Activity in data set [1] is 40%; in [5] it was 21.8 mg/dL; in data set [8] it was “Non-Toxic”; in data set [10], 94.8 U/L; in data set [11] it was “Non-Toxic”; in data set [14], “Non-Toxic”. Further, the Activity in data set [17] is 12.8 U/L; in data set [18] it was “Non-Toxic”; in data set [19], 0.2 mg/dL; in data set [22] it was “Non-Toxic”; in data set [23], “Non-Toxic”. Further, the inhibition result in data set [2], in [6], in data set [12], in data set [13] and in [16] was “Active” throughout. The result in [3], in data set [7], in data set [15], in data set [20] and in data set [21] was Active. The IC50 in [4] stood at 6 nM. The Ratio IC50 in data set [9] was found to be 1.7.
